Source: article PMC12107431 (Nucleic Acids Research, 2025)
Residue numbers refer to the chain shown, from its start. Names and notes keep the numbering of the source. Values joined by “and” are separate entries in the source; they are usually repeats but may differ in a detail not shown here. Equal values may be shown once. No end group written: not given here.

T1: ETO2-NHR4 (Homo sapiens, UniProt O75081)
T1 sequence (O75081 551-597): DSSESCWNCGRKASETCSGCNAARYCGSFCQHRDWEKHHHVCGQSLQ

B1: ETO2-NHR3-4 (NHR3 and NHR4 domains of human ETO2, residues 480-597) (domain or fragment, UniProt O75081 480-597, looked up)
chain: GYVPEDIWRKAEEAVNEVKRQAMSELQKAVSDAERKAHELITTERAKMERALAEAKRQASEDALTVINQQEDSSESCWNCGRKASETCSGCNAARYCGSFCQHRDWEKHHHVCGQSLQ
B2: ETO2-NHR3-4 (V497I/A501L) (domain or fragment, human, UniProt O75081 480-597, looked up)
chain: B1 chain with V18I, A22L
B3: ETO2-NHR4 (NHR4 domain of human ETO2, residues 551-597) (domain or fragment, UniProt O75081 551-597, looked up)
chain: T1 sequence (O75081 551-597)
B4: (M)PPPLx4 (GATAD2A residues 177-284, four polyproline-leucine motifs) (peptide, UniProt Q86YP4 177-284, looked up)
chain: QKPTGSVGSTVTTPPPLVRGTQNIPAGKPSLQTSSARMPGSVIPPPLVRGGQQASSKLGPQASSQVVMPPLVRGAQQIHSIRQHSSTGPPPLLLAPRASVPSVQIQGQ
B5: (M)PPPLx4: bacterially expressed GATAD2A residues 177–284 with four (M)PPPL motifs and C-terminal Twin-Strep-tag (protein)
chain: B4 chain
modifications: left off: thioredoxin, N-terminal, cleaved | His6, N-terminal, cleaved | Twin-Strep-tag, C-terminal, state not stated
B6: PPPLx2A (GATAD2A residues 177-235, first two motifs) (peptide, UniProt Q86YP4 177-235, looked up)
chain: QKPTGSVGSTVTTPPPLVRGTQNIPAGKPSLQTSSARMPGSVIPPPLVRGGQQASSKLG

How the values were obtained:
[1] = molecular target: NHR3 domain of ETO; conditions: PKA (RIIα) binding to NHR3 domain of ETO; cited from earlier work
[2] = test system: ETO2-NHR3-4; experiment: ITC with ETO2-NHR3-4 in the presence of PKA; assay type: binding, human; conditions: ITC KD with vs without PKA (RIIα)
Summary of the method: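 ETO2-NHR3-4 (50 μM) is premixed at a 2:1 molar ratio with PKA (RII)α residues 1–45 (100 μM), both bacterially expressed and purified by Ni affinity, TEV cleavage and size exclusion. N-CoRx2A or PPPLx2A peptide (250 μM) is titrated in: 20 × 2 μL injections 180 s apart at 25 °C, in 25 mM Bis-Tris pH 7.2, 100 mM NaCl, 1 mM DTT, 50 μM ZnSO4. KD is fitted by software and reported as mean ± SD of two runs.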

[3] = molecular target: T1, ETO2-NHR4; experiment: 15N-HSQC chemical shift perturbation titration; assay type: binding
[4] = molecular target: the molecule itself; experiment: SEC-MALS
[5] = molecular target: B4; experiment: ITC
[6] = molecular target: B1; experiment: ITC
[7] = test system: ETO2-NHR3-4; experiment: Isothermal titration calorimetry; assay type: binding, human; conditions: ITC KD ratio
[8] = molecular target: T1, ETO2-NHR4; experiment: Isothermal titration calorimetry; assay type: binding; conditions: all four motifs vs single motifs
[9] = molecular target: B1; experiment: ITC; remark: listed apart in the source

In the case of “PKA (RIIα): cAMP-dependent protein kinase type II-alpha regulatory subunit; residues 1–45 used here”, the Kd [1] is listed as 0.128 µM.

For “PPPLx2A: bacterially expressed GATAD2A residues 177–235, first two motifs (QKPTGSVGSTVTTPPPLVRGTQNIPAGKPSLQTSSARMPGSVIPPPLVRGGQQASSKLG; also: C-terminal Twin-Strep-tag, state not given here)”, the “reduction of affinity for ETO2-NHR3-4 by PKA (RIIα)” value [2] was “approximately 10 fold”.

Work on KYGASSQVVMPPLVRGAQQ-NH2 [MPPL-3] yielded a Kd [3] of 249 ± 3 µM.

With B1 the “stoichiometry N” value [4] was 2 and 4.

In the case of B2, the “stoichiometry N” value [4] is reported as 4.

B3 gave a Kd [5] of 30 µM.

Work on B4 yielded a Kd [6] of 3 µM.

With B5 the “increase of binding affinity with ETO2-NHR3-4 compared to the NHR4 domain alone” value [7] was 10 fold and the “increase of binding affinity compared to the individual binding sites” value [8] was “up to 10 fold”.

In the case of B6, the Kd [6] is reported as 6 µM and the “KD in the presence of PKA (RIIα)” value [9] is reported as 50 µM.
